# Compounds with a hit are over-represented: about 1.8% of the library has one in this group of screens.
# Runt-CBFb FRET – inhibitors of human RUNX1 Runt domain binding to CBFb; Q01196+Q13951; inhibition, % at 20 µM; 220,000 tested, 0.46% active; Cerulean-Runt/Venus-CBFb FRET ratio 530/480, 1 h; AID 1496;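 active means inhibition over about 50% at 20 µM in the single-dose screen, limit read from the data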;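 further: 0% = DMSO wells and 100% = excess unlabeled CBFb competitor control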
#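 Schedule: protein complex preformed 1 h, compound exposure 1 h, room temperature, dark; test system: Cerulean-labeled Runt domain protein; amount: 100 nM per protein; buffer or medium: Tris 50 mM pH 7.5, KCl, K2SO4, 0.01% BSA; read-out: loss of energy transfer signal; detection: FRET fluorescence; controls: 5 µM unlabeled CBFb as full-inhibition high control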
# RanGTP-Imp inh – inhibitors of RanGTP-importin-beta interaction, primary screen, biochemical, FRET, CFP-Ran, YFP-importin-beta, homogeneous. cell-free CFP-Ran/YFP-importin-beta FRET ratio. inhibition, % (concentration not given with the values). 300,000 tested, 1.1% active;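 active means more than half of the replicate wells show a fall in the fluorescence ratio signal beyond about 16%, limit read from the data, passing the limit was not always enough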;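 further: 0% = DMSO wells and 100% = Ran loaded with GDP instead of GTP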
# Runt-SMMHC FRET – blocks binding of human RUNX1 Runt domain to CBFb-SMMHC | Q01196+Q13951 | Cerulean-Runt/Venus-CBFb-SMMHC FRET ratio 530/480, 1 h | inhibition, % at 20 µM | 220,000 tested, 0.74% active;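 active means mean inhibition across duplicate retests at 20 µM reaching about 50%, limit read from the data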;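 further: 0% = DMSO wells and 100% = wells with excess untagged CBFb-SMMHC; inhibitors lower the FRET ratio by blocking Runt binding to CBFb-SMMHC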
# Hck-Nef inh – blocks Nef-activated human Hck kinase; Recombinant Hck-YEEI plus Nef, Z-Lyte FRET kinase assay; AID 463187; P08631; 220,000 tested, 0.68% active; inhibition, % at 20 µM;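 active means Hck-Nef kinase inhibition above about 50%, limit read from the data; inactive means inhibition below that limit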;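 further: 0% = DMSO with Hck plus Nef and 100% = Hck alone without Nef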
# Active calls of the source: *; ? = inconclusive; . = not tested or not shown; + = active, no number.
SMILES,Runt-CBFb FRET,RanGTP-Imp inh,Runt-SMMHC FRET,Hck-Nef inh
N#Cc1c(NCCCO)nc(NCc2ccccc2)c2c1CCN(Cc1ccccc1)C2,18,89*,46,21
CNc1c(NS(=O)(=O)c2ccc(F)cc2)c(=O)oc2ccccc12,.,0,.,.
CCOc1ccc2nc(Cl)c(C3CC(c4ccco4)=NN3S(=O)(=O)c3ccccc3)cc2c1 (stereo unspecified),-2,-1,-6,59*
CN(C)CCCN1C(=O)C(=O)/C(=C(/O)c2ccccc2)C1c1ccccn1 (stereo unspecified),0,.,-1,.
O=C(c1cc2ccccc2o1)N(C1CC1)C1(C(=O)Nc2ccccc2)CCCC1,-1,2,0,-3
C(=N\n1cnnc1)/c1ccc(N2CCOCC2)cc1,-1,?,2,2
CN(C)CCCNc1c2ccccc2nc2ccccc12,.,108*,.,.
COCCCn1c(SC(C)C(=O)NC2CC2)nc2ccccc2c1=O (stereo unspecified),.,4,.,.
Cc1ccnc(NC(=O)C2CCN(S(=O)(=O)c3ccc(Cl)c(C(F)(F)F)c3)CC2)c1,.,0,.,.
CC(=O)Oc1ccc2c(c1)O/C(=C\c1ccncc1)C2=O,-338,-203,-134,-34
Clc1ccc(-c2nsc(N3CCOCC3)n2)c(Cl)c1,.,2,.,.
OCC(Cc1ccccc1)Nc1c2ccccc2nc2ccccc12 (stereo unspecified),61*,118*,59*,7
CCN(CC(=O)Nc1ccc2c(c1)OCCO2)C(=O)c1cc(=O)[nH]c2ccccc12,.,-5,.,.
CCCCn1c(N)c(N(CC(C)C)C(=O)c2ccc3c(c2)NC(=O)C(C)S3)c(=O)[nH]c1=O (stereo unspecified),.,0,.,.
O=C(CSCC(=O)N1CCCc2ccccc21)Nc1nc(-c2ccccc2)cs1,-1,3,-6,-4
O=C1/C(=C\c2ccc(O)cc2)SC(=S)N1c1cccnc1,-13,2,-42,17
Cc1ccc(S(=O)(=O)Nc2ccc(Nc3ccccc3)cc2)cc1,.,-4,.,.
Cc1ccc(C)c(S(=O)(=O)c2c(N)n(/N=C/c3ccco3)c3nc4ccccc4nc23)c1,42,4,67*,3
c1ccc(CNc2c3ccccc3nc3ccccc23)cc1,.,91*,.,.
CCN1C(=O)c2cccc3c(S(=O)(=O)NCC4CCCO4)ccc1c23 (stereo unspecified),-22,18*,81,-14
O=C(CCc1nnc(CCCCc2ccccc2)o1)NCCN1CCCCC1=O,-1,2,-1,17
Cc1cccn2c(=O)c3cc(C(=O)NC4CCCCCC4)sc3nc12,.,19*,.,.
COCCCn1c(=N)c(C(=O)NC2CCCCC2)cc2c(=O)n3ccccc3nc21,5,192*,83*,+
CC(C)(C)C(=O)Oc1ccc2cc(-c3ccc4ccccc4n3)c(=O)oc2c1,19,28*,60*,0
COCCCNC(=O)c1ccc2nc3ccccc3c(=O)n2c1,15,6,48,4
SMILES,Runt-CBFb FRET,RanGTP-Imp inh,Runt-SMMHC FRET,Hck-Nef inh
COc1ccccc1-n1c(-c2ccccc2)c[nH]c1=S,21,?,54*,6
CCC(=O)Nc1c(S(=O)(=O)c2ccccc2)c2nc3ccccc3nc2n1C(C)c1ccccc1 (stereo unspecified),29,4,76*,75*
S=C(Nc1ccc(Nc2ccccc2)cc1)Nc1ccccn1,16,-2,7,94*
O=C(CCC(=O)Nc1ccc(F)cc1)N/N=C/c1cccnc1,.,-2,.,.
Cc1ccccc1C(=O)N=c1c(C#N)cc2c(=O)n3cccc(C)c3nc2n1Cc1ccco1,124*,110*,58*,13
N#CC(C#N)=C(Nc1ccc(F)cc1)SCc1cccc(F)c1,0,-1,2,1
Cc1nn2c3c(cnc2c1-c1ccc(Cl)cc1)C(=O)CC(c1ccco1)C3 (stereo unspecified),-101,19*,-186,.
Cc1nc(-c2nc(-c3c(C(=O)NNC(=O)c4ccc(Cl)cc4)noc3C)cs2)cs1,0,17*,-3,13
CS(=O)(=O)c1cccc(NC(=O)C2CCCN2S(=O)(=O)c2ccc(F)cc2)c1 (stereo unspecified),.,-1,.,.
COc1ccc(C(=O)/C=C/NCc2ccc(C)cc2)cc1,.,25*,.,10
O=C(Nc1ccc(-c2cnco2)cc1)c1ccccc1,2,1,-3,-2
FC(F)(F)c1cccc(-c2nc3nc(Cl)c(Cl)nc3[nH]2)c1,21,43*,43,16
O=C(Nc1ccc(Cl)cc1)Nc1nnc(-c2ccncc2)s1,-3,0,-5,12
c1cncc(CNC2CCCc3ccccc32)c1 (stereo unspecified),-2,-3,-2,3

# Assay outcomes (PubChem BioAssay)
